pIC50: −log10 of the molar value. Calls of active or inactive are those of the source. The rule behind the calls is not given here.
Key:
[1] = Chemoprevention index, ratio of IC50 for mouse Hepa-1c1c7 cells to drug level required to double specific NADPH:quinone reductase activity in mouse Hepa-1c1c7 cells; assay type: functional
Procedure, shortened: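 QR induction measured in wild-type Hepa 1c1c7 murine hepatoma cells and two mutant lines (one lacking a functional Ah receptor, one unable to move receptor–ligand complex to the nucleus) by a previously described method; concentrations 2-30 µM; CD = concentration doubling specific QR activity; chemoprevention index = cell-viability IC50 divided by CD.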

[2] = Inhibition of mouse Hepa-1c1c7 cells assessed as cell viability; assay type: functional, cell-based
Procedure, shortened: (§1)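 Cell viability of wild-type and both mutant Hepa 1c1c7 lines measured alongside QR induction; IC50 = half-maximal inhibitory concentration of viability, mean ± SD, n = 2.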

HepG2 [3] = experiment: Induction of antioxidant response element activity in human HepG2 cells at 10 uM by luciferase based chemiluminescence assay; assay type: functional, cell-based
Procedure, shortened: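 HepG2 human hepatoma cells stably transfected with an ARE-luciferase plasmid were treated with test agent at 10 µM, with DMSO (0.5% final) as vehicle control. Luciferase was read by chemiluminescence and expressed as fold induction over control, as means of three determinations ± SD. Significance was tested by Student's t-test (p < 0.05).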

[4] = Inhibition of mouse Hepa-1c1c7 Bprc1 mutant cells assessed as cell viability; assay type: functional; procedure, shortened: as §1
[5] = Inhibition of mouse Hepa-1c1c7 TAOc1Bprc1 mutant cells assessed as cell viability; assay type: functional; procedure, shortened: as §1
HepG2 [6] = experiment: Induction of antioxidant response element activity in human HepG2 cells by luciferase based chemiluminescence assay; assay type: functional, cell-based
Procedure, shortened: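 HepG2 human hepatoma cells stably transfected with an ARE-luciferase plasmid; treated with 1.9-30 µM test agent, 10 µM 4′-bromoflavone or 10 µM sulforaphane positive controls, DMSO 0.5% final as vehicle control; chemiluminescence luciferase read-out as fold over control; mean of three determinations ± SD, Student's t-test p < 0.05.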

HepG2 [7] = experiment: Cytotoxicity against human HepG2 cells at 7.5 to 30 uM; assay type: functional, cell-based
Rattus norvegicus [8] = experiment: Inhibition of DMBA-induced mammary carcinogenesis in Sprague-Dawley rat assessed as increase in tumor latency at 5000 mg/kg administered 7 days pre-DMBA challenge continued for 7 days post-DMBA challenge assessed after 120 days; assay type: functional, organism-based; design: dose 5000 mg/kg
Procedure, shortened: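 Female Sprague-Dawley rats given DMBA, as described previously; test agent in diet at 2500 or 5000 mg/kg diet from 7 days before to 7 days after DMBA, then unsupplemented diet; 20 rats/group; tumor latency, incidence over 120 days and body weight recorded.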

Rattus norvegicus [9] = experiment: Toxicity in DMBA-induced mammary carcinogenesis in Sprague-Dawley rat assessed as body weight changes up to 20000 mg/kg administered 7 days pre-DMBA challenge continued for 7 days post-DMBA challenge assessed after 120 days; assay type: organism-based; design: dose 20000 mg/kg; conditions: in vivo, 2880 h
Procedure, shortened: (§2)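 Dose-finding prior to tumor study: diets with 1000, 2000, 3000, 4000, 5000 and 20 000 mg/kg diet; toxicity judged by body weight change and necropsy.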

Rattus norvegicus [10] = experiment: Toxicity in DMBA-induced mammary carcinogenesis in Sprague-Dawley rat assessed as necropsy up to 20000 mg/kg administered 7 days pre-DMBA challenge continued for 7 days post-DMBA challenge assessed after 120 days; assay type: organism-based; design: dose 20000 mg/kg; conditions: in vivo, 2880 h; procedure, shortened: as §2
[11] = Chemoprevention index, ratio of IC50 for mouse Hepa-1c1c7 Bprc1 mutant cells to drug level required to double specific NADPH:quinone reductase activity in mouse Hepa-1c1c7 Bprc1 mutant cells; assay type: functional
Procedure, shortened: (§3)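 Hepa 1c1c7 mutant lines; the index is the IC50 for cell viability (half-maximal inhibition; mean ± SD, n = 2) divided by the concentration that doubles QR specific activity (CD) in the same mutant line.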

[12] = Chemoprevention index, ratio of IC50 for mouse Hepa-1c1c7 TAOc1Bprc1 mutant cells to drug level required to double specific NADPH:quinone reductase activity in mouse Hepa-1c1c7 TAOc1Bprc1 mutant cells; assay type: functional; procedure, shortened: as §3
[13] = Inhibition of 7,12-dimethylbenz[a]anthracene-induced preneoplastic lesions in a mouse mammary gland culture at 10 ug/mL; assay type: functional

Compound	Ratio [1]	pIC50 [2]	Activity (HepG2 [3])	pIC50 [4]	pIC50 [5]	Activity (HepG2 [6])	Activity (HepG2 [7])	Activity (Rattus norvegicus [8])	Activity (Rattus norvegicus [9])	Activity (Rattus norvegicus [10])	Ratio [11]	Ratio [12]	inhibition at 10 µg/mL [13]
O=c1cc(-c2ccc(Br)cc2)oc2ccccc12	>2700	< 4.20	Active	< 4.20	< 4.20								
O=C(/C=C/c1ccc(O)cc1)c1ccc(O)cc1O [ISOLIQUIRITIGENIN]	11	4.71		4.79	4.66	Dose-dependent effect	inactive	Active	Non-toxic	Non-toxic	2	10	76%
C[S+]([O-])CCCCN=C=S (centres undefined) [SULFORAPHANE]	21	5.20	Active	5.12	5.23						16	18	

From ChEMBL document CHEMBL1157302, “Quinone reductase induction as a biomarker for cancer chemoprevention” (J Nat Prod, 2006)
